Columns and labels:
[1] = target: Dual specificity tyrosine-phosphorylation-regulated kinase 1A (Rattus norvegicus, UniProt Q63470); test: Inhibition of GST-tagged rat recombinant DYRK1A expressed in Escherichia coli using KKISGRLSPIMTEQ as substrate
[2] = target: Cyclin-dependent kinase 5/CDK5 activator 1 (Homo sapiens, UniProt Q00535); test: Inhibition of human recombinant CDK5/p25 using [gamma 33P]ATP after 30 mins by scintillation counting; assay type: protein-complex assay
Summary of the method: (§1)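 Native starfish M-phase oocyte CDK1/cyclin B, or recombinant human CDK5/p25, in buffer A pH 7.5 with heparin and BSA. Stopped on P81 paper, washed in 1% phosphoric acid, counted by scintillation. Blank subtracted; % of maximal activity; DMSO dilution controls.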

[3] = target: Glycogen synthase kinase-3 (Sus scrofa, UniProt B2LUN4+I6LNT8); test: Inhibition of porcine brain GSK3alpha/beta using GS1 as substrate
Summary of the method: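 Native GSK-3α/β purified from porcine brain, assayed as for CDK1. Buffer A pH 7.5 with heparin and BSA, 30 °C, 15 μM [γ-33P]ATP, phosphorylated GS-1 peptide as substrate. Read by P81 paper capture and scintillation counting. Activity as % of uninhibited control after blank subtraction.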

[4] = target: Dual specificity protein kinase CLK1 (Mus musculus, UniProt P22518); test: Inhibition of GST-tagged mouse recombinant CLK1 expressed in Escherichia coli using GRSRSRSRSRSR as substrate
Dual specificity protein kinase CLK1, sequence (P22518 whole entry): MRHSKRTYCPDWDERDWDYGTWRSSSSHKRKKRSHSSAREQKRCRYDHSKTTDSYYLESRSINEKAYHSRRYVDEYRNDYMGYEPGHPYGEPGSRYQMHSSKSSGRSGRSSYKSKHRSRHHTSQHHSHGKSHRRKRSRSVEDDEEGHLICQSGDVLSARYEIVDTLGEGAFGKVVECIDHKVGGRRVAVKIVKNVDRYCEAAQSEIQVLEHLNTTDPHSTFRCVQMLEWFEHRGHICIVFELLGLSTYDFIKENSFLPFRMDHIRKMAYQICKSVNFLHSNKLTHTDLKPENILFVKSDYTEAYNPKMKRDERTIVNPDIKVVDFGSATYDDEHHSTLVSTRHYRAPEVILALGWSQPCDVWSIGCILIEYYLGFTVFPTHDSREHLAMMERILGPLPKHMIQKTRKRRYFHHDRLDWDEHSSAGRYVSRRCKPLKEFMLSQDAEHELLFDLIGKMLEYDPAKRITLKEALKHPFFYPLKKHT

[5] = Inhibition of starfish oocyte CDK1/cyclin B using [gamma 33P]ATP after 30 mins by scintillation counting; design: species or system Asteroidea
Summary of the method: as §1, with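 “BSA. Substrate histone H1 25 μg with 15 μM [γ-33P]ATP, 30 min at 30 °C.” for “BSA.”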

Cyclin-dependent kinase 5/CDK5 activator 1, sequence (Q00535 whole entry): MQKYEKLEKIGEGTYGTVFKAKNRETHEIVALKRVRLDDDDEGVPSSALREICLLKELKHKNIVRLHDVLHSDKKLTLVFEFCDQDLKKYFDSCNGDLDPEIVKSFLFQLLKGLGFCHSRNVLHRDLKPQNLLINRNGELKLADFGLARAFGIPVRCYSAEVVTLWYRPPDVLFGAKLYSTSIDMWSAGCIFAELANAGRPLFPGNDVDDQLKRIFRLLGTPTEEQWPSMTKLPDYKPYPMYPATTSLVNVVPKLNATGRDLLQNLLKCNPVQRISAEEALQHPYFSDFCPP
Cyclin-dependent kinase 5/CDK5 activator 1, sequence (Q15078 whole entry, further chain): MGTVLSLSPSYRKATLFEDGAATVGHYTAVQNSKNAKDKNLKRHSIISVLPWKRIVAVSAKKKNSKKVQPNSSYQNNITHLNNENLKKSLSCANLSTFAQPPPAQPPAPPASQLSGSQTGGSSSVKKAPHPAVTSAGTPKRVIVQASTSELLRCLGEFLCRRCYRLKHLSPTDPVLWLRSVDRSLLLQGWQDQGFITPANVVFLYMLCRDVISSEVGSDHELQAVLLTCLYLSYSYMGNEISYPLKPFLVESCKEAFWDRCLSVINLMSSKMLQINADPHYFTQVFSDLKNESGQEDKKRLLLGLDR

SMILES	IC50 [1] [µM]	IC50 [2] [µM]	IC50 [3]	IC50 [4] [µM]	IC50 [5] [µM]
COc1cc(O)c(C2CCCCN2)c2oc(-c3ccccc3)cc(=O)c12 (stereo unspecified)	> 10	> 10	> 10 µM	> 10	> 10
CN1CC[C@H](c2c(O)cc(O)c3c(=O)cc(-c4ccccc4Cl)oc23)[C@H](O)C1 (single isomer, unassigned) [ALVOCIDIB]	–	–	0.36 µM	–	0.09
CN1CCC[C@@H]1c1c(O)cc(O)c2c(=O)cc(-c3ccccc3)oc12	> 10	0.57	2.6 µM	7.4	0.39
CN1CCCC[C@H]1c1c(O)cc(O)c2c(=O)cc(-c3ccccc3)oc12	> 10	0.05	1.6 µM	2.1	0.03
O=c1cc(-c2ccccc2)oc2c(C3CCCN3)c(O)cc(O)c12 (racemic)	> 10	1.1	> 10 µM	> 10	1.6
CN1CCCC[C@@H]1c1c(O)cc(O)c2c(=O)cc(-c3ccccc3)oc12	> 10	0.95	>= 10 uM	> 10	1.1

The next lines start with results.

IC50 [1] [µM]	IC50 [2] [µM]	IC50 [3]	IC50 [4] [µM]	SMILES	IC50 [5] [µM]
> 10	0.04	0.72 µM	0.67	CN1CCC[C@H]1c1c(O)cc(O)c2c(=O)cc(-c3ccccc3)oc12	–
> 10	0.27	4.1 µM	> 10	CCCCC[C@@H](NC)c1c(O)cc(O)c2c(=O)cc(-c3ccccc3)oc12	0.52
> 10	5.5	> 10 µM	> 10	O=c1cc(-c2ccccc2)oc2c(C3CCCCN3)c(O)cc(O)c12 (racemic)	5
> 10	> 10	> 10 µM	> 10	COc1cc(O)c(C2CCCCN2C)c2oc(-c3ccccc3)cc(=O)c12 (stereo unspecified) [BUCHENAVIANINE]	> 10
> 10	0.52	5.2 µM	> 10	CCCCCC(NC)c1c(O)cc(O)c2c(=O)cc(-c3ccccc3)oc12 (racemic)	1.1
> 10	2.1	> 10 µM	> 10	CCCCC[C@H](NC)c1c(O)cc(O)c2c(=O)cc(-c3ccccc3)oc12	5.4
> 10	0.09	1.3 µM	1.6	CN1CCCC1c1c(O)cc(O)c2c(=O)cc(-c3ccccc3)oc12 (racemic)	0.05
> 10	1.7	5.1 µM	8.5	CN1CCCCC1c1c(O)cc(O)c2c(=O)cc(-c3ccccc3)oc12 (racemic)	0.09
